In paper PMC6188675 (Journal of medicinal chemistry, 2013):

Key:
[1] = system: Flag-6x-histidine construct; assay: Quench counter-screen; conditions: compounds tested at 10 µM
How it was run: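 Run as the integrase–LEDGF/p75 AlphaScreen, with one Flag-6xhistidine construct replacing both proteins. Compound incubations were 30 min then 60 min at 4 °C. Ni-chelate donor and anti-FLAG acceptor beads were added at 20 µg/mL each for 1 h at 30 °C, kept from light. Acceptor-bead emission gave percent inhibition.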

[2] = target: IN strand transfer catalysis (Human immunodeficiency virus type 1 group M subtype B, UniProt P12497); assay: IN enzymatic assay, strand transfer; type: biochemical, HIV-1
[3] = target: IN 3'-processing catalysis (Human immunodeficiency virus type 1 group M subtype B, UniProt P12497); assay: IN enzymatic assay, 3'-processing; type: biochemical, HIV-1
LNCaP cells = assay: MTT cytotoxicity assay in LNCaP cells; type: cell-based
HIV-1 = assay: Antiviral MTT/MT-4 assay; type: cell-based; conditions: MT-4 cells, 13 µM

SMILES: Cc1ccc(NCc2ccc(O)c3ncccc23)cc1C [Q2–13, 5-(((3,4-dimethylphenyl)amino)methyl)quinolin-8-ol]
- Quench % Inhib. [1]: <50%

SMILES: CC(=O)NC(c1ccc(N(C)C)cc1)c1cc(Cl)c2cccnc2c1O (stereo not shown) [Q1–10]
- Quench % Inhib. [1]: <50%

SMILES: Cc1ccccc1NCc1ccc(O)c2ncccc12 [Q2-1]
- Quench % Inhib. [1]: <50%

SMILES: Oc1ccc(CNc2ccccc2F)c2cccnc12 [Q2–10]
- IC50 [2]: > 20 µM
- Quench % Inhib. [1]: <50%
- IC50 [3]: > 20 µM

SMILES: CCCC(=O)NC(c1ccc(OC)cc1)c1ccc2cccnc2c1O (stereo not shown) [Q1–11]
- Quench % Inhib. [1]: <50%

SMILES: Oc1ccc(CNc2cccc(C(F)(F)F)c2)c2cccnc12 [Q2–5]
- IC50 [2]: > 20 µM
- Quench % Inhib. [1]: <50%
- IC50 [3]: > 20 µM

SMILES: Cc1ccc(S(=O)(=O)NC(=O)Oc2cccc3cccnc23)cc1 [Q4-1]
- IC50 [2]: > 20 µM
- Quench % Inhib. [1]: <50%
- cytotoxicity in MTT LNCaP assay (in words) (LNCaP cells): low cytotoxicity
- IC50 [3]: > 20 µM

SMILES: Oc1ccc(CN2CCN(c3ccccc3)CC2)c2cccnc12 [Q3–7]
- Quench % Inhib. [1]: <50%
- cytotoxicity in MTT LNCaP assay (in words) (LNCaP cells): notable cell-growth inhibition

SMILES: CCCC(=O)NC(c1ccccc1)c1ccc2cccnc2c1O (stereo not shown) [Q1-1]
- IC50 [2]: > 20 µM
- Quench % Inhib. [1]: <50%
- cytotoxicity in MTT LNCaP assay (in words) (LNCaP cells): notable cytotoxicity
- IC50 [3]: > 20 µM

SMILES: Oc1ccc(CNc2ccc(C(F)(F)F)cc2)c2cccnc12 [Q2–3]
- IC50 [2]: > 20 µM
- Quench % Inhib. [1]: <50%
- IC50 [3]: > 20 µM

SMILES: CCOc1ccc(NCc2ccc(O)c3ncccc23)cc1 [Q2–12]
- Quench % Inhib. [1]: <50%

SMILES: CN1CCN(Cc2ccc(O)c3ncccc23)CC1 [Q3-2]
- Quench % Inhib. [1]: <50%
- cytotoxicity in MTT LNCaP assay (in words) (LNCaP cells): negligible inhibition of cell growth

SMILES: CCOCc1ccc(O)c2ncccc12 [QC, 5-(ethoxymethyl)quinolin-8-ol]
- IC50 [2]: > 20 µM
- Quench % Inhib. [1]: <50%
- IC50 [3]: > 20 µM

SMILES: CCOC(=O)C1CCCN(Cc2ccc(O)c3ncccc23)C1 (stereo not shown) [Q3–6]
- Quench % Inhib. [1]: <50%

SMILES: CCC(=O)NC(c1cccs1)c1cc([N+](=O)[O-])c2cccnc2c1O (stereo not shown) [Q1–6]
- IC50 [2]: > 20 µM
- Quench % Inhib. [1]: <50%
- IC50 [3]: > 20 µM

SMILES: Oc1ccc(CN2CCCCC2)c2cccnc12 [Q3-1]
- Quench % Inhib. [1]: <50%
- cytotoxicity in MTT LNCaP assay (in words) (LNCaP cells): negligible inhibition of cell growth

SMILES: CCC(=O)NC(c1ccc(OC)c(OC)c1)c1cc(Cl)c2cccnc2c1O (stereo not shown) [Q1–9]
- Quench % Inhib. [1]: <50%

SMILES: CCOC(=O)C1CCN(Cc2ccc(O)c3ncccc23)CC1 [Q3–8]
- IC50 [2]: > 20 µM
- Quench % Inhib. [1]: <50%
- IC50 [3]: > 20 µM

SMILES: O=C(CC(Sc1cccc2cccnc12)c1ccc(F)cc1)c1cccs1 (stereo not shown) [Q5-2]
- IC50 [2]: > 20 µM
- Quench % Inhib. [1]: <50%
- IC50 [3]: > 20 µM

SMILES: Cc1cccc(NCc2ccc(O)c3ncccc23)n1 [Q2–4]
- IC50 [2]: > 20 µM
- Quench % Inhib. [1]: <50%
- IC50 [3]: > 20 µM

SMILES: CCC(=O)NC(c1ccccc1OC)c1ccc2cccnc2c1O (stereo not shown) [Q1–2]
- IC50 [2]: > 20 µM
- Quench % Inhib. [1]: <50%
- cytotoxicity in MTT LNCaP assay (in words) (LNCaP cells): notable cytotoxicity
- IC50 [3]: > 20 µM

SMILES: Cc1cccc(NCc2ccc(O)c3ncccc23)c1C [Q2–6]
- IC50 [2]: > 20 µM
- Quench % Inhib. [1]: <50%
- IC50 [3]: > 20 µM
- antiviral activity at maximum testable concentration (HIV-1): no antiviral activity could be detected

SMILES: Oc1ccc(Cc2ccc(O)c3ncccc23)c2cccnc12 [Q2-2]
- Quench % Inhib. [1]: <50%
- cytotoxicity in MTT LNCaP assay (in words) (LNCaP cells): notable cytotoxicity

SMILES: CCC(=O)NC(c1ccco1)c1cc(Cl)c2cccnc2c1O (stereo not shown) [Q1–8]
- Quench % Inhib. [1]: <50%

SMILES: COc1cccc(NCc2ccc(O)c3ncccc23)c1 [Q2–7]
- IC50 [2]: > 20 µM
- Quench % Inhib. [1]: <50%
- cytotoxicity in MTT LNCaP assay (in words) (LNCaP cells): notable cytotoxicity
- IC50 [3]: > 20 µM

SMILES: COc1ccc(C(NC(C)=O)c2cc([N+](=O)[O-])c3cccnc3c2O)cc1OC (stereo not shown) [Q1–7]
- Quench % Inhib. [1]: <50%

SMILES: O=C(CC(Sc1cccc2cccnc12)c1ccc(OC(F)F)cc1)c1ccco1 (stereo not shown) [Q5-1]
- IC50 [2]: > 20 µM
- Quench % Inhib. [1]: <50%
- IC50 [3]: > 20 µM

SMILES: CCC(=O)NC(c1ccc(OC)cc1)c1cc([N+](=O)[O-])c2cccnc2c1O (stereo not shown) [Q1–4]
- IC50 [2]: > 20 µM
- Quench % Inhib. [1]: <50%
- IC50 [3]: > 20 µM

SMILES: CC(=O)NC(c1ccccc1)c1cc(Cl)c2cccnc2c1O (stereo not shown) [Q1–5]
- IC50 [2]: > 20 µM
- Quench % Inhib. [1]: <50%
- IC50 [3]: > 20 µM

SMILES: Oc1ccc(CNc2ccccc2Cl)c2cccnc12 [Q2–14]
- Quench % Inhib. [1]: <50%

SMILES: Cc1cccnc1NCc1ccc(O)c2ncccc12 [Q2–9]
- IC50 [2]: > 20 µM
- Quench % Inhib. [1]: <50%
- IC50 [3]: > 20 µM

SMILES: Cc1cccc(NCc2ccc(O)c3ncccc23)c1 [Q2–11]
- IC50 [2]: > 20 µM
- Quench % Inhib. [1]: <50%
- IC50 [3]: > 20 µM

SMILES: Oc1ccc(Cl)c2cccnc12 [QA, 5-chloroquinolin-8-ol]
- IC50 [2]: > 20 µM
- Quench % Inhib. [1]: <50%
- IC50 [3]: > 20 µM

SMILES: COc1cccc(C(NC(C)=O)c2ccc3cccnc3c2O)c1 (stereo not shown) [Q1–3]
- IC50 [2]: > 20 µM
- Quench % Inhib. [1]: <50%
- IC50 [3]: > 20 µM

SMILES: Oc1ccc(CN2CCN(Cc3ccccc3)CC2)c2cccnc12 [Q3–9]
- IC50 [2]: > 20 µM
- Quench % Inhib. [1]: <50%
- IC50 [3]: > 20 µM

SMILES: Oc1ccccc1C(Nc1nccs1)c1ccc2cccnc2c1O (stereo not shown) [Q1–12]
- Quench % Inhib. [1]: <50%

SMILES: Cc1ccc(NCc2ccc(O)c3ncccc23)cc1 [Q2–8, 5-((p-tolylamino)methyl)quinolin-8-ol]
- Quench % Inhib. [1]: <50%

SMILES: Oc1c(Cl)cc(Cl)c2cccnc12 [QB, 5,7-dichloroquinolin-8-ol]
- IC50 [2]: > 20 µM
- Quench % Inhib. [1]: <50%
- IC50 [3]: > 20 µM
